Here are results for 1 molecule from ChEMBL document CHEMBL2021781, “Dual targeting of histone deacetylase and topoisomerase II with novel bifunctional inhibitors” (J Med Chem, 2012).

The nature of data set [1]: Drug uptake in human A549 cell perinuclear region at 1 uM after 4 hrs by confocal microscopic analysis. The format is ADME, cell-based. Conditions: a549, 4 h. In a few lines:
(§1)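 Cells plated on glass coverslips 24 h ahead, then given fresh media with compound at 1 μM for 4 h. After a PBS wash, coverslips were mounted and intracellular distribution imaged by confocal microscopy, excitation 488 nm. Done in DU-145 cells, with A549 lung tumor cells also examined.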

Data set [2] deals with DNA topoisomerase 2-alpha (Homo sapiens) (UniProt P11388). Briefly: Inhibition of topoisomerase 2 in human DU145 cells assessed as stabilization of enzyme-DNA cleavage complex at 130 nM after 30 mins by immunoblot analysis relative to control. The format is cell-based. The settings on record: DU-145. An outline of the steps: (§2)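 DU-145 cells dosed 30 min or 72 h; controls given 0.1% DMSO. 72 h samples equalized to the 30 min cell count before lysis in 1% sarkosyl. Lysates spun on a CsCl gradient at 31,000 RPM, room temperature, 12 h. Fractions holding Topo II–DNA complexes found by A260, slot-blotted onto nitrocellulose, and immunoblotted for Topo II.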
Chain of DNA topoisomerase 2-alpha (Homo sapiens) (P11388 whole entry): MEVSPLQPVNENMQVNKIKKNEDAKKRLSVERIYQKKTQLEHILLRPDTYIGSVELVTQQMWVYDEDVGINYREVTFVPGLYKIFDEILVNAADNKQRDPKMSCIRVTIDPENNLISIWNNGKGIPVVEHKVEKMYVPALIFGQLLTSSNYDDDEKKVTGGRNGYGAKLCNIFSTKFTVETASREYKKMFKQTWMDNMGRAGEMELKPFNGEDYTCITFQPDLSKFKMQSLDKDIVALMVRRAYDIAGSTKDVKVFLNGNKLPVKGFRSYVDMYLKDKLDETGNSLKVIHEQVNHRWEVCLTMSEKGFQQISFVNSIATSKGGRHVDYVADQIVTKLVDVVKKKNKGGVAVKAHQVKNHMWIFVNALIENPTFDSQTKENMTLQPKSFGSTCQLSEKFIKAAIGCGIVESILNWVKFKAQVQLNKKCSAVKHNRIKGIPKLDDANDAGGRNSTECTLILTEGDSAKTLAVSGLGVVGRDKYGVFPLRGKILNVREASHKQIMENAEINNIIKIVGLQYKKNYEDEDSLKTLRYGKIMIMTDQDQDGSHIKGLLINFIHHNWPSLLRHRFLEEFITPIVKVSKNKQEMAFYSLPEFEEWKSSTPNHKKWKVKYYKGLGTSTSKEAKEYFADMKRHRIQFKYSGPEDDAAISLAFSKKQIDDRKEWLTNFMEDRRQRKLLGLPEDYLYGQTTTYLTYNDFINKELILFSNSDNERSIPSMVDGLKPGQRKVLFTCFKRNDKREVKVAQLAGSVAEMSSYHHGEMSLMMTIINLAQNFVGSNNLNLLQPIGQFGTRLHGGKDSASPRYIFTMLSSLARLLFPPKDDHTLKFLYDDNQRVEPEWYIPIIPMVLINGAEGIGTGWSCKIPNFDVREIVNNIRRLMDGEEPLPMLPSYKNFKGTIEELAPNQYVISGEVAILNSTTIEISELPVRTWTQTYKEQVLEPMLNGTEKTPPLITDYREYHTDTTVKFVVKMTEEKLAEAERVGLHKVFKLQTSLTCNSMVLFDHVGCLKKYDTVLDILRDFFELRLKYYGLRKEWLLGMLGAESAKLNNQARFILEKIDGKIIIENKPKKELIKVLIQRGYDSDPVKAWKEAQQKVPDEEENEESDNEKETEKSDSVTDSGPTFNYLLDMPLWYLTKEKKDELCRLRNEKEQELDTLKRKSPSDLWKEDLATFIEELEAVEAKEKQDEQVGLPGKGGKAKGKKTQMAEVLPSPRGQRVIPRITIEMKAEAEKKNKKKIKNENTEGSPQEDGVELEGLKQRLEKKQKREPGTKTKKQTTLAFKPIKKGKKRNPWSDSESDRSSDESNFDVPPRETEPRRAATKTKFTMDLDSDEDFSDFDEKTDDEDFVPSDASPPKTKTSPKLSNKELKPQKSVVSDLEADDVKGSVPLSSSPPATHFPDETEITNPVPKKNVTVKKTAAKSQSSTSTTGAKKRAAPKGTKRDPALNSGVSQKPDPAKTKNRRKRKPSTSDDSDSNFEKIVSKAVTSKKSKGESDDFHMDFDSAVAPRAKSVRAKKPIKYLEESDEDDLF

The target of another data set is Histone deacetylase 1 (Homo sapiens, UniProt Q13547). Briefly: Inhibition of HDAC1 in human HeLa cell nuclear extract using Fluor de Lys as substrate after 15 mins by fluorometric analysis.
Chain of Histone deacetylase 1 (Q13547 whole entry): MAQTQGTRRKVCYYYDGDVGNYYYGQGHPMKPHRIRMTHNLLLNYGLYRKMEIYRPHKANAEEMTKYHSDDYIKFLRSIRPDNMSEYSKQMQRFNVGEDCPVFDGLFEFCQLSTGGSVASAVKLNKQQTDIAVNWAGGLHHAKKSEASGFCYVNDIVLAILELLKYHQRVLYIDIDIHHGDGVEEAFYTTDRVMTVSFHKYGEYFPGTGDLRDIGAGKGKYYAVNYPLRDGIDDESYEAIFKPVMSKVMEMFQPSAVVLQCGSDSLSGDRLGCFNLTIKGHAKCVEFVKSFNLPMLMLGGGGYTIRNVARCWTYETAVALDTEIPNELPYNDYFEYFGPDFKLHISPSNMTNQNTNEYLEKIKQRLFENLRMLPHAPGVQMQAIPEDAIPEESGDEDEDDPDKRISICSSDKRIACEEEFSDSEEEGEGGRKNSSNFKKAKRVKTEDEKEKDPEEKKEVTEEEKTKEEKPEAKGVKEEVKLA
Data set [3] has as its target DNA topoisomerase 2-alpha (Homo sapiens) (UniProt P11388). Description: Inhibition of topoisomerase 2 in human DU145 cells assessed as stabilization of enzyme-DNA cleavage complex at 130 nM after 72 hrs by immunoblot analysis. The format is cell-based. The settings on record: DU-145. An outline of the steps:
as §2

The nature of data set [4]: Drug uptake in human DU145 cell perinuclear region at 1 uM after 4 hrs by confocal microscopic analysis. The format is ADME, cell-based. Conditions: du-145, 4 h. An outline of the steps: as §1
A short description of data set [5]: Drug uptake in human A549 cell cytosol at 1 uM after 4 hrs by confocal microscopic analysis. The format is ADME, cell-based. An outline of the steps: as §1
In data set [6] the target is T1, Protein deacetylase HDAC6 (Homo sapiens) (UniProt Q9UBN7).
T1 sequence (whole entry): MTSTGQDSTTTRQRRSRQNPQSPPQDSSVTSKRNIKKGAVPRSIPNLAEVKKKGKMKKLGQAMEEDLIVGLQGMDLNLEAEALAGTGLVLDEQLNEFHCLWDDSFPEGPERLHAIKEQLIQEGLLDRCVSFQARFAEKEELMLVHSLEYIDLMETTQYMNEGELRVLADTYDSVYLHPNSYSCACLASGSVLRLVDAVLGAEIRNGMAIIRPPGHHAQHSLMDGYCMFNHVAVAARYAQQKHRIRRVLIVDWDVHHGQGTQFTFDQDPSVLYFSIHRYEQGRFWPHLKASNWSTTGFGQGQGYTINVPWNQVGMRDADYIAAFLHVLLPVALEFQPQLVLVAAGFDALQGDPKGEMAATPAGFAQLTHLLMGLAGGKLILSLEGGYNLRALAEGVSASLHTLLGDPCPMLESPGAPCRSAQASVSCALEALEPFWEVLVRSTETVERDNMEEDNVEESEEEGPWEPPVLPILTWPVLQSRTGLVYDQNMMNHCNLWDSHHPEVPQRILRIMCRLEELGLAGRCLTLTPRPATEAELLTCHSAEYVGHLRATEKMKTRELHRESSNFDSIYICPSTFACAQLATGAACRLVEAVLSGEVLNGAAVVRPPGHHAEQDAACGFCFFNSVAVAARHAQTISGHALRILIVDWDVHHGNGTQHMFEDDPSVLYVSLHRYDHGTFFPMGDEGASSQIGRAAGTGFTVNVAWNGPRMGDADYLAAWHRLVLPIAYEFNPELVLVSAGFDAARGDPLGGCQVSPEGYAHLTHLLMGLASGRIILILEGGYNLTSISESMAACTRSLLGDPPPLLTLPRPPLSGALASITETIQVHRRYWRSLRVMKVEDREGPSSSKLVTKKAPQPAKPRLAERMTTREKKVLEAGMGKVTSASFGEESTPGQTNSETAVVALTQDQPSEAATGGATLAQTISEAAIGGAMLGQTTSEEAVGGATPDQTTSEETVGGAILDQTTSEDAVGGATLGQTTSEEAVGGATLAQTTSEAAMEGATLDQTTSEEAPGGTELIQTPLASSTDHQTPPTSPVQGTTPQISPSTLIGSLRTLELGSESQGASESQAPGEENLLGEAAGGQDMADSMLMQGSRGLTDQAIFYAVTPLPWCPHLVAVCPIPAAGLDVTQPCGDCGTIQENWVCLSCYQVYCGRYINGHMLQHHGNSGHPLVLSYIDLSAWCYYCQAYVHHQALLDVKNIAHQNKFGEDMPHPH
Description: Inhibition of HDAC6-mediated tubulin acetylation in human DU145 cells at 90 nM after 4 hrs by Western blot analysis. The settings on record: DU-145. The format is cell-based. In a few lines:
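DU-145 cells passaged 24 h before dosing, then treated 4 h, with no more than 0.1% DMSO including controls. Lysis in RIPA buffer with protease inhibitors, protein quantified against a BSA standard, SDS-PAGE and transfer. Blots probed with rabbit anti-tubulin and mouse anti-acetyl tubulin, read by near-infrared imaging at 700/800 nm.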
(Immunoblotting shows a protein as a band on a membrane.)

The next data set relates to DU-145. Briefly: Antiproliferative activity against human DU145 cells after 72 hrs by MTS assay. The format is functional, cell-based. Conditions: DU-145, 72 h. In a few lines: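 DU-145 cells passaged 24 h before dosing and exposed 72 h; compounds from 10 mM DMSO stocks; controls given media with 0.1% DMSO; 37°C, 5% CO2. Viability read by MTS assay, with Trypan Blue staining also used. IC50 from the average of two experiments, each run in triplicate.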
On the technique in general: Formazan colour is commonly taken as a measure of viable cells.

For data set [7], the target named is Histone deacetylase (HDAC1 and HDAC2) (Homo sapiens, UniProt Q13547+Q92769). Briefly: Inhibition of HDAC1/2 in human HeLa cell nuclear extract using Fluor de Lys as substrate after 15 mins by fluorometric analysis. The format is protein assay.
In data set [8] the target is T2, Histone deacetylase (Homo sapiens) (UniProt Q13547+O15379+Q9UBN7+Q92769+Q9UQL6+Q8WUI4+Q9BY41+Q96DB2+P56524+Q9UKV0+Q969S8). Briefly: Inhibition of HDAC in human DU145 cells assessed as upregulation of p21 expression at 5 times IC50 concentration after 4 hrs by Western blot analysis relative to control. The format is cell-based. The settings on record: DU-145. An outline of the steps:
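Lysed in RIPA with protease inhibitors, cleared 14,000 RPM at 4°C. Immunoblotted, probing acetylated versus total tubulin; p21 also checked. Near-infrared detection at 700/800 nm.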

Data set [9] can be described thus: Drug uptake in human DU145 cell cytosol at 1 uM after 4 hrs by confocal microscopic analysis. The format is ADME, cell-based, DU-145. In a few lines: as §1
A further data set relates to MCF7. Description: Antiproliferative activity against human MCF7 cells after 72 hrs by MTS assay. The format is functional, cell-based. Conditions: MCF7, 72 h.
The target of data set [10] is T2, Histone deacetylase (Homo sapiens). The settings on record: DU-145, 0.5 to 1 uM.
Data set [11] shares this target. Briefly: Inhibition of HDAC in human DU145 cells assessed as histone H4 acetylation after 24 hrs by Western blot analysis. The format is cell-based. The settings on record: DU-145. In a few lines:
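DU-145 cells passaged 24 h before dosing, then exposed 24 h to compound in growth medium (final DMSO 0.1%); controls received 0.1% DMSO. Lysed in RIPA with protease inhibitors at 4°C, cleared at 14,000 × g. Protein quantified against BSA, boiled, transferred to nitrocellulose. Probed for acetyl-H3, acetyl-H4 and p21waf1 with actin loading control; read by near-infrared scanning at 700/800 nm.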

pIC50: −log10 of the molar value. Active and inactive are the calls of the source. The calls are words filed in the database; no cut-off is given here.

As to `COc1cccc2c1C(=O)c1c(O)c3c(c(O)c1C2=O)C[C@@](O)(C(C)=O)C[C@@H]3O[C@H]1C[C@H](NCc2ccc(NC(=O)CCCCCCC(=O)NO)cc2)[C@H](O)[C@H](C)O1`, the Drug uptake result in data set [1], in data set [4], in data set [5] and in [9] was “Active” each time. For the same molecule, in [2], the inhibition entry is “inactive”. The pIC50 (usually the IC50 on a negative log10 scale, so that one unit is a factor of ten) against Histone deacetylase 1 is 7.33; with DU-145, 6.89; with MCF7 it was 6.00. The inhibition entry in data set [3], in data set [6] and in [10] was “Active” each time. Moreover, the IC50 (as a rule, the midpoint of a concentration-inhibition curve) in data set [7] came to 64.7 nM. Moreover, the outcome in data set [8] was inactive. The inhibition entry in [11] was “Dose-dependent effect”.
